In ChEMBL document CHEMBL4033786, “Discovery of Novel 1-Cyclopentenyl-3-phenylureas as Selective, Brain Penetrant, and Orally Bioavailable CXCR2 Antagonists” (J Med Chem, 2018):

How the values were obtained:
[1] = Tmax in dog at 1.29 mg/kg, po measured up to 4 hrs post dose; format: ADME, organism-based, Canis lupus familiaris; conditions: in vivo
[2] = target: T1, C-C chemokine receptor type 9 (Homo sapiens, UniProt P51686); assay: Antagonist activity at CCR9 (unknown origin)
In short: (§1)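 β-arrestin assays run in both agonist and antagonist modes across a panel of 18 CXC and CC chemokine receptors.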

Rattus norvegicus = assay: Dose normalized AUC (0 to infinity) in Wistar rat at 2.41 mg/kg, po measured up to 4 hrs post dose; format: ADME, organism-based; conditions: in vivo
[3] = Clearance in Wistar rat blood at 0.98 mg/kg, iv measured up to 4 hrs post dose; format: ADME, organism-based
[4] = Intrinsic clearance in human hepatocytes; format: ADME, cell-based, Hepatocyte
[5] = target: C-C chemokine receptor type 5 (Homo sapiens, UniProt P51681); assay: Antagonist activity at CCR5 (unknown origin); in short: as §1
[6] = target: T2, C-C chemokine receptor type 8 (Homo sapiens, UniProt P51685); assay: Agonist activity at CCR8 (unknown origin); in short: as §1
[7] = target: C-C chemokine receptor type 3 (Homo sapiens, UniProt P51677); assay: Antagonist activity at CCR3 (unknown origin); in short: as §1
[8] = Elimination half life in Wistar rat at 0.98 mg/kg, iv measured up to 4 hrs post dose; format: ADME, organism-based; conditions: in vivo, read-out: beta t1/2 (converted)
[9] = target: T3, C-X-C chemokine receptor type 2 (Homo sapiens, UniProt P25025); assay: Agonist activity at TEV protease cleavage site linked GAL4-VP16-fused recombinant human CXCR2 expressed in cells assessed as induction of beta-arrestin recruitment by CCF4-AM-fluorescence based FRET assay; format: cell-based
T3 sequence (P25025 whole entry): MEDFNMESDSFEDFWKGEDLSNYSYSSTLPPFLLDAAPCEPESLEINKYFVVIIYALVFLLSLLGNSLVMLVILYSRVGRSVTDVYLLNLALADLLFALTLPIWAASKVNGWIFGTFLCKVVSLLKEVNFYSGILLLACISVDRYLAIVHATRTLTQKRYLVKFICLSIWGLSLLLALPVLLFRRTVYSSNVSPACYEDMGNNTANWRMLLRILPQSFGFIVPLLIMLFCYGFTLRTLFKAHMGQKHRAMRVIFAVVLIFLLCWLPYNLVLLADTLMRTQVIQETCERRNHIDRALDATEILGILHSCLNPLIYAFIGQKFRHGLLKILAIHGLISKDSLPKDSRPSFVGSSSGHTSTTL
In short: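 Part of an 18-receptor chemokine panel run in agonist and antagonist modes. Stable line carrying human CXCR2 linked to a TEV site and Gal4-VP16 was starved 24 h at 37 °C, 5% CO2, and incubated overnight with compound dispensed in DMSO. CCF4-AM substrate was loaded for 2 h at room temperature in the dark. Read-out was the background-subtracted 460/530 nm ratio, with sigmoidal curve fit.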

[10] = target: C-X-C chemokine receptor type 6 (Homo sapiens, UniProt O00574); assay: Agonist activity at CXCR6 (unknown origin); in short: as §1
[11] = target: C-X-C chemokine receptor type 4 (Homo sapiens, UniProt P61073); assay: Agonist activity at CXCR4 (unknown origin); in short: as §1
[12] = target: C-C chemokine receptor type 2 (Homo sapiens, UniProt P41597); assay: Antagonist activity at CCR2 (unknown origin); in short: as §1
[13] = target: T2, C-C chemokine receptor type 8; assay: Antagonist activity at CCR8 (unknown origin); in short: as §1
[14] = Tmax in Wistar rat at 2.41 mg/kg, po measured up to 4 hrs post dose; format: ADME, organism-based; conditions: in vivo
[15] = target: T4, C-C chemokine receptor type 6 (Homo sapiens, UniProt P51684); assay: Agonist activity at CCR6 (unknown origin); in short: as §1
[16] = Efflux ratio of passive permeability in MDCK2-MDR1 cells transduced with BacMam2-BCRP at 3 uM after 90 mins by Transwell assay; format: ADME, cell-based, Canis lupus familiaris, MDCK-MDR1; conditions: dog
In short: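 MDCKII-MDR1 cells transduced with BacMam2-BCRP in Transwells. Compound at 3 μM was measured in duplicate, A→B and B→A, after 90 min, with and without 5 μM GF120918. ER = B→A/A→B permeability without inhibitor. System qualified with amprenavir and dantrolene ERs.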

[17] = target: T5, CX3C chemokine receptor 1 (Homo sapiens, UniProt P49238); assay: Agonist activity at CX3CR1 (unknown origin); in short: as §1
[18] = Clearance in dog blood at 0.85 mg/kg, iv measured up to 4 hrs post dose; format: ADME, organism-based, Canis lupus familiaris
[19] = target: T6, C-C chemokine receptor type 7 (Homo sapiens, UniProt P32248); assay: Antagonist activity at CCR7 (unknown origin); in short: as §1
Brain = assay: Dose normalized AUC (0 to 7 hrs) in Han-Wistar SOA rat model brain at 2 mg/kg administered via oral gavage by UPLC/MS/MS analysis; format: ADME, organism-based; conditions: in vivo
In short: (§2)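 Male Han-Wistar rats were given 2 mg/kg by oral gavage as a suspension in DMSO:1% methylcellulose (1:99). Blood (cardiac puncture, EDTA-K2, under isoflurane) and brains were collected at 0.25–7 h. Brain was homogenised in 3-fold PBS, samples were protein-precipitated and quantified by UPLC/MS/MS.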

[20] = target: Atypical chemokine receptor 3 (Homo sapiens, UniProt P25106); assay: Antagonist activity at CXCR7 (unknown origin); in short: as §1
[21] = Volume of distribution at steady state in Wistar rat at 0.98 mg/kg, iv measured up to 4 hrs post dose; format: ADME, organism-based; conditions: in vivo, read-out: Vdss
[22] = target: T5, CX3C chemokine receptor 1; assay: Antagonist activity at CX3CR1 (unknown origin); in short: as §1
[23] = target: T7, C-X-C chemokine receptor type 3 (Homo sapiens, UniProt P49682); assay: Agonist activity at CXCR3 (unknown origin); in short: as §1
Chemerin-like receptor 1 = Chemerin-like receptor 1 (Homo sapiens, UniProt Q99788); assay: Antagonist activity at CMKLR1 (unknown origin); in short: as §1
Blood = assay: Dose normalized AUC (0 to 7 hrs) in Han-Wistar SOA rat model blood at 2 mg/kg administered via oral gavage by UPLC/MS/MS analysis; format: ADME, organism-based; conditions: in vivo; in short: as §2
[24] = target: T7, C-X-C chemokine receptor type 3; assay: Antagonist activity at CXCR3 (unknown origin); in short: as §1
[25] = target: C-X-C chemokine receptor type 2 (Mus musculus, UniProt P35343); assay: Antagonist activity at CXCR2 in C57 mouse whole blood assessed as inhibition of GROalpha-stimulated CD11b upregulation preincubated for 2 hr followed by GROalpha stimulation measured after 10 mins by FITC-staining based FACS analysis
[26] = Passive permeability in MDCK2-MDR1 cells transduced with BacMam2-BCRP at 3 uM after 90 mins by Transwell assay; format: ADME, cell-based, Canis lupus familiaris, MDCK-MDR1; conditions: dog; read-out: permeability
In short: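 MDCKII-MDR1 cells transduced with BacMam2-BCRP and grown in Transwells. Compound at 3 μM, in duplicate, was incubated 90 min A→B (and B→A) with and without GF120918 (5 μM, dual P-gp/BCRP inhibitor). Passive permeability (Pexact, nm/s) was calculated by an equation from earlier work. The permeability ratio is A→B permeability with GF120918 over A→B permeability without it.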

[27] = Intrinsic clearance in dog hepatocytes; format: ADME, cell-based, Canis lupus familiaris, Hepatocyte
[28] = target: T4, C-C chemokine receptor type 6; assay: Antagonist activity at CCR6 (unknown origin); in short: as §1
[29] = target: T6, C-C chemokine receptor type 7; assay: Agonist activity at CCR7 (unknown origin); in short: as §1
[30] = target: T1, C-C chemokine receptor type 9; assay: Agonist activity at CCR9 (unknown origin); in short: as §1

T5 sequence (P49238 whole entry): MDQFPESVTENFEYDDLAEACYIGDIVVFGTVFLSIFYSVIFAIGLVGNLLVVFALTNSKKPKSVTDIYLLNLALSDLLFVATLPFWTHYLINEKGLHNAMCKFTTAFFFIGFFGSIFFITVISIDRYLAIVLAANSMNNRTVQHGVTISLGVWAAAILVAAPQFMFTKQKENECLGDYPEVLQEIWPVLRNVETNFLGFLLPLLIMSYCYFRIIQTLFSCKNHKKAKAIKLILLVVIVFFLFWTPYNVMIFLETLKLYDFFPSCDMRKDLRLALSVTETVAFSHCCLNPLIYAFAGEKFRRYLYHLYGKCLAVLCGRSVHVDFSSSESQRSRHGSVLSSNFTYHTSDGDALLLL
T6 sequence (P32248 whole entry): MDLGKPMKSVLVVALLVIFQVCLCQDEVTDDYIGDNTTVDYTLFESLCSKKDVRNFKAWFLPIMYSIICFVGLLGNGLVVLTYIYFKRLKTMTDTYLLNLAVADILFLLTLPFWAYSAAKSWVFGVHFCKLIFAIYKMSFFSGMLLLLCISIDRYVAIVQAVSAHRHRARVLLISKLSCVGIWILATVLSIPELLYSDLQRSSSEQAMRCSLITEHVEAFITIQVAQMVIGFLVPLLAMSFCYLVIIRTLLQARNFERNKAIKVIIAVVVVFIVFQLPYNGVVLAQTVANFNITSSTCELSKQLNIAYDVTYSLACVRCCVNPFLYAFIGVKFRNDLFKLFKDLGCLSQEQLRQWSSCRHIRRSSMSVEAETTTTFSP
T7 sequence (P49682 whole entry): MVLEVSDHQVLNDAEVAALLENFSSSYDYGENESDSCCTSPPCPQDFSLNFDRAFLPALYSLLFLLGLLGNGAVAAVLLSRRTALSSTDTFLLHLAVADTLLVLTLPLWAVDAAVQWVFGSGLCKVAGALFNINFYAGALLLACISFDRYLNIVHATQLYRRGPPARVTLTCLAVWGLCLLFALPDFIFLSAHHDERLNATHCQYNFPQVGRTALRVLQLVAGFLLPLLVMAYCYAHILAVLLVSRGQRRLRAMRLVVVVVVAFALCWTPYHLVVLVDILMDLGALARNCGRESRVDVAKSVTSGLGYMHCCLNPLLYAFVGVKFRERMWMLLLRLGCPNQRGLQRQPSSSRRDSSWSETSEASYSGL
T1 sequence (P51686 whole entry): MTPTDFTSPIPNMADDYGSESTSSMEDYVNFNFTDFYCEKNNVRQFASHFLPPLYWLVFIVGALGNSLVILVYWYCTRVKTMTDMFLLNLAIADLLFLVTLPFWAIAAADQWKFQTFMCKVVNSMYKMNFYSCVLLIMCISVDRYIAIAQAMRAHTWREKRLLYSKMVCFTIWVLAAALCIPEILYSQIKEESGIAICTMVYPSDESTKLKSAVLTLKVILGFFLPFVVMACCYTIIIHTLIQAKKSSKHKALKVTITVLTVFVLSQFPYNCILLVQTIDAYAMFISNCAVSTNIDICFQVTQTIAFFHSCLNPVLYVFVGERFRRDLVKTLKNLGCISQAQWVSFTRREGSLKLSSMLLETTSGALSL
T2 sequence (P51685 whole entry): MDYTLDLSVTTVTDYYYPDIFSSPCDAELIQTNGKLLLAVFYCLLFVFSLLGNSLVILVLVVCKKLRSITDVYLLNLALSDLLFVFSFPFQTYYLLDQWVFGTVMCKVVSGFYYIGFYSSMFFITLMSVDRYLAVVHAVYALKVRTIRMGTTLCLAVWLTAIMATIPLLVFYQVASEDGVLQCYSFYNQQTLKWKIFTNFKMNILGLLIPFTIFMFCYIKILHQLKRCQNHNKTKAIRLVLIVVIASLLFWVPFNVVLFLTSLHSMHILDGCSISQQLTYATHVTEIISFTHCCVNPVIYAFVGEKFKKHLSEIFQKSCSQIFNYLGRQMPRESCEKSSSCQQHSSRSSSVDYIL
T4 sequence (P51684 whole entry): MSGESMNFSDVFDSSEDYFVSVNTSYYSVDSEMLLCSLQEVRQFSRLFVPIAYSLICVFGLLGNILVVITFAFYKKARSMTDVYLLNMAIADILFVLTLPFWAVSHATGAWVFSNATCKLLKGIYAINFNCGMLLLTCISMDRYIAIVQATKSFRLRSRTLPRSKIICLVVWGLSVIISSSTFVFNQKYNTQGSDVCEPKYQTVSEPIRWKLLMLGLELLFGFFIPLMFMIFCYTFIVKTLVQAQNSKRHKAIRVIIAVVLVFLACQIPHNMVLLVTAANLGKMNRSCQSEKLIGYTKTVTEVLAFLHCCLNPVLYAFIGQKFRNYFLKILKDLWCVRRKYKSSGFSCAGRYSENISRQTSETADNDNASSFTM
C-C chemokine receptor type 2, sequence (P41597 whole entry): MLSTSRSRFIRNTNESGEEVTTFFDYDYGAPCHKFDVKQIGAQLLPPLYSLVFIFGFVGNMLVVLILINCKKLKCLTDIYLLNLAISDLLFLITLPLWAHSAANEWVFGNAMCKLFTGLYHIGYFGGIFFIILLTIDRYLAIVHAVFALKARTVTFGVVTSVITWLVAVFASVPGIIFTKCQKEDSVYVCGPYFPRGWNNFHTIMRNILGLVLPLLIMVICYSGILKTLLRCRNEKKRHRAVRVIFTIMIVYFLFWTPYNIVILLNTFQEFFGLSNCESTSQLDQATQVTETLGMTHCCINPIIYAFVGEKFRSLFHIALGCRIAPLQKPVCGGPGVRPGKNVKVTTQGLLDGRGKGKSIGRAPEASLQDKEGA
Chemerin-like receptor 1, sequence (Q99788 whole entry): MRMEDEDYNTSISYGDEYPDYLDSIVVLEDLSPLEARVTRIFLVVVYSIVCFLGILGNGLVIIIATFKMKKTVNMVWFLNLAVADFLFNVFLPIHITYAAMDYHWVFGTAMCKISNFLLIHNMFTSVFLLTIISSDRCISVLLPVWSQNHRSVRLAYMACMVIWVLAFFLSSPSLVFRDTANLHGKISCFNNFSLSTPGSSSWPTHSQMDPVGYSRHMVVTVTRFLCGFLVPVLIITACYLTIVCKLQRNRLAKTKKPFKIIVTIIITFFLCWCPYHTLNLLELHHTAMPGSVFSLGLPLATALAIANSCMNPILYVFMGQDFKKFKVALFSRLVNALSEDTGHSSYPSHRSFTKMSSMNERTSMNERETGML
C-X-C chemokine receptor type 2 (Mus musculus, UniProt P35343), sequence (P35343 whole entry): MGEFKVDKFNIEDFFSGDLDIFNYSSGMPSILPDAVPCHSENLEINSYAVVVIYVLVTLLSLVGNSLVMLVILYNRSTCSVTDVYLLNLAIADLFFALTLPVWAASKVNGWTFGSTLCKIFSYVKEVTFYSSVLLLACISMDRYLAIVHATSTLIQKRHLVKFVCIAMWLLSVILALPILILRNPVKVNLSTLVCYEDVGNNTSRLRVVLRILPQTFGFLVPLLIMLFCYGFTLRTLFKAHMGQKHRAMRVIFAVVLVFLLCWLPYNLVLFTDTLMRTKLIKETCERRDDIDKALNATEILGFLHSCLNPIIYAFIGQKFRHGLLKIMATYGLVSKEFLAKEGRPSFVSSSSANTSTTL
C-X-C chemokine receptor type 4, sequence (P61073 whole entry): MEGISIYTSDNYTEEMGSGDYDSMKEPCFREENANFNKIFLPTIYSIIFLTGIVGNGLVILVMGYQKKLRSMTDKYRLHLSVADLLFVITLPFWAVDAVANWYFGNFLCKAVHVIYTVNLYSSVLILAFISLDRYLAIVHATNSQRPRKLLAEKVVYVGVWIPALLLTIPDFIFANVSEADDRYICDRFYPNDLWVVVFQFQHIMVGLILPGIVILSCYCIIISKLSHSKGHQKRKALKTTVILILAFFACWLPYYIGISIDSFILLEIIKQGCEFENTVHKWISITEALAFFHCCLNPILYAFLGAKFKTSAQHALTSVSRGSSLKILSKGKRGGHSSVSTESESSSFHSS
C-X-C chemokine receptor type 6, sequence (O00574 whole entry): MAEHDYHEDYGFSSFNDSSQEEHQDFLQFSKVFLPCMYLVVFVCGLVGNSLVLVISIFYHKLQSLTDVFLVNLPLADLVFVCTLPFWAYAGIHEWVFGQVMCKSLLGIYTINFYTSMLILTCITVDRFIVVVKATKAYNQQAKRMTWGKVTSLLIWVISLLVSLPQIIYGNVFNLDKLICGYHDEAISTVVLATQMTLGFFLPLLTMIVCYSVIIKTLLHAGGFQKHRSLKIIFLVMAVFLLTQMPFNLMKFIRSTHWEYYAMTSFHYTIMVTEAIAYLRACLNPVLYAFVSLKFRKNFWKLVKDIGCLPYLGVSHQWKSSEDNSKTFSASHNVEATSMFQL
Atypical chemokine receptor 3, sequence (P25106 whole entry): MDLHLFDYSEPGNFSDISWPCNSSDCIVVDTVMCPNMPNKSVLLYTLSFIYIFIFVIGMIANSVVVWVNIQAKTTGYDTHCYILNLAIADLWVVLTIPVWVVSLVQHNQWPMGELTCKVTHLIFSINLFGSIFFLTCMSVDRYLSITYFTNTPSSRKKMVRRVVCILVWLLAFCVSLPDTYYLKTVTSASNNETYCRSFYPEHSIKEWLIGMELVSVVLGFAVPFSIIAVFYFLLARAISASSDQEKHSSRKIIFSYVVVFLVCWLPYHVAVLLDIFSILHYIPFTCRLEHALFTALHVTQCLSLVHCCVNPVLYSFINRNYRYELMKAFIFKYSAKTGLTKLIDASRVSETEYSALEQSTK
C-C chemokine receptor type 5, sequence (P51681 whole entry): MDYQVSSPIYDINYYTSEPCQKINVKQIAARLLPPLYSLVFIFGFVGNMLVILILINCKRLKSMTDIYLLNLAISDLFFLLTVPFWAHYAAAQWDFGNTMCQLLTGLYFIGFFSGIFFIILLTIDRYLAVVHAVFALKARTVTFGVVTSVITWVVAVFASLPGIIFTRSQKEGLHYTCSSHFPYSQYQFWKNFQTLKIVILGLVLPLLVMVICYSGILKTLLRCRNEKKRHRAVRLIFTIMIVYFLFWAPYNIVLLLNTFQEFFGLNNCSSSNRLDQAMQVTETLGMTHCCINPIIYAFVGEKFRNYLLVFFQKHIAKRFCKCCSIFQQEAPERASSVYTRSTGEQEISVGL

SMILES: CC1=CCC[C@H]1NC(=O)Nc1ccc(Cl)c(S(=O)(=O)[C@@]2(C)CCOC2)c1O
- Tmax [1]: 1.1 h
- IC50 [2]: > 10 µM
- AUC/dose (Rattus norvegicus): 860 ng·h/mL/mg/kg
- clearance [3]: 9.1 mL/min/kg
- CLH [4]: 0.79 mL/min/g
- IC50 [5]: > 10 µM
- EC50 [6]: > 10 µM
- IC50 [7]: > 10 µM
- half-life [8]: 4.3 h
- EC50 [9]: > 10 µM
- EC50 [10]: > 10 µM
- EC50 [11]: > 10 µM
- IC50 [12]: > 10 µM
- IC50 [13]: > 10 µM
- Tmax [14]: 1 h
- EC50 [15]: > 10 µM
- efflux ratio at 1.5 h, 3 µM [16]: 2
- EC50 [17]: > 10 µM
- clearance [18]: 5.6 mL/min/kg
- IC50 [19]: > 10 µM
- AUC/dose (Brain): 87.7 ng·h/g/mg/kg
- IC50 [20]: > 10 µM
- Vd [21]: 2.1 L/kg
- IC50 [22]: > 10 µM
- EC50 [23]: > 10 µM
- IC50 (Chemerin-like receptor 1): > 10 µM
- AUC/dose (Blood): 651 ng·h/mL/mg/kg
- IC50 [24]: > 10 µM
- IC50 [25]: 0.0059 µM
- Papp at 1.5 h, 3 µM [26]: 25.4 ×10⁻⁶ cm/s
- CLH [27]: 1.8 mL/min/g
- IC50 [28]: > 10 µM
- EC50 [29]: > 10 µM
- EC50 [30]: > 10 µM
